Measurements reported in the RNAGym collection of RNA variant scans (doi:10.1126/science.aae0568).
This sample holds only a part of the variants without activity.

B1: tRNA (parent)
chain: GUUCCGUUGGCGUAAUGGUAACGCGUCUCCCUCCUAAGGAGAAGACUGCGGGUUCGAGUCCCGUACGGAACG

Variants of: B1
Assay: yeast fitness relative to wild type (ratio to wild type); higher = fitter; tRNA-Arg(CCU), competitive growth, 37 C, YPD
Outline: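 Start and end populations of a pooled competition were compared by 100-nucleotide paired-end sequencing of gene amplicons. The Saccharomyces cerevisiae strains carried tRNA-Arg(CCU) gene variants at the native genomic locus, synthesised with a 3% per-site mutation rate at 69 sites, and competed in YPD at 37°C for 24 hours in six parallel replicates. Darwinian fitness relative to wild type was based on the change in genotype frequencies. Genotypes required ≥ 100 starting reads, and estimates < 0.5 were set to 0.5.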

Variant	yeast fitness
C5U A65G	0.94
C5U C22G C66G	0.547
C5U C22G C30U C33G A69G	0.552
C5U C22U A37U	0.535
C5U C11U C46U A65U A69U	0.563
C5U C11U C61G G63C	0.546
C5U C22A G25A	0.781
C5U C11A A21G A40U G68C	≤ 0.5
C5U A57G C66U	0.655
C5U A42G C49U A65C	≤ 0.5
C5U C27G C31G G44C A45G	≤ 0.5
C5U A57C C62U	0.54
C5U A70C	1.06
C5U C22G C29A A45U C55U	≤ 0.5
C5U A57C G58C U59G C66U	≤ 0.5
C5U C11A A69U	≤ 0.5
C5U C22U	0.792
C5U C22G	0.991
C5U C22A	0.84
C5U C11U G25A A37G C46G G51C A57C C61U	≤ 0.5
C5U C24U G44C C60A	0.527
C5U C24U C46G A65C	0.537
C5U C22U C33U A37G	≤ 0.5
C5U C24U C29A	0.574

Variant	yeast fitness
C5U C24U A42C A57U C62A	≤ 0.5
C5U C11U C30G C61A	≤ 0.5
C5U C22G C29A A45U	0.627
C5U C22G A70U	0.754
C5U A45G G63A	0.708
C5U C24G A40C A69C	0.522
C5U C27A A42U G48A C49G C60A	0.592
C5U C22U C33U	0.561
C5U C11A C24G C27G A36U G38C	≤ 0.5
C5U C11U A45U A70C	0.725
C5U C24U U32C	0.72
C5U C11G C33A G67A	≤ 0.5
C5U C24A G41A A69C	≤ 0.5
C5U C22U A37U G68U	≤ 0.5
C5U A45U G56A	0.715
C5U A43U C49U C61U	≤ 0.5
C5U A43U C49U C61G	0.532
C5U A65U A69U	0.623
C5U C11U G17A C31G G68A	≤ 0.5
C5U C11U A14C C61A	≤ 0.5
C5U C11U A36U C66U	≤ 0.5
C5U C11A A14G	≤ 0.5
C5U A42U A69U	0.728
C5U C27A G63C	≤ 0.5

Variant	yeast fitness
C5U C11U A15G C34U G44C U47G	≤ 0.5
C5U C11G C24U A42C G67A	≤ 0.5
C5U C11U C24G C61U C62G A65C	≤ 0.5
C5U C24A C33U U47C G63A G67U	0.718
C5U C22U C66U	≤ 0.5
C5U C27G C55G A69U	≤ 0.5
C5U C24A C33U A70U	≤ 0.5
C5U A43U C49U C61A C66U	≤ 0.5
C5U C24A A65U	0.733
C5U C22G C29G G68C	≤ 0.5
C5U C11G U19G C24G C30U	0.547
C5U C22A C62G	0.546
C5U C22A A42C C55G A57C C62U	≤ 0.5
C5U A42G G51C	0.549
C5U C11A U28G G44C	≤ 0.5
C5U C22G A40G C46U C62U	≤ 0.5
C5U C22U U53C U59G C61G C62U	≤ 0.5
C5U C11G	0.597
C5U C22U C62U	0.66
C5U C11G C31U G41C U54G	0.746
C5U C11A A14G A42G C55U A65U	≤ 0.5
C5U C11G C24U A42C	0.552
C5U C22U C33U C61G	≤ 0.5
C5U C24G C31G C61G	≤ 0.5

Variant	yeast fitness
C5U C11U G38A G58C C61U C66U	0.573
C5U C27A	0.817
C5U C27G	0.61
C5U C22U A36G	0.749
C5U A45G C49G U59C C60U A69C	≤ 0.5
C5U C11A U26A C29U C30A C31U	≤ 0.5
C5U A45C G58C	0.977
C5U A45C C62U	0.768
C5U A45C C62A	0.701
C5U C11U A15G G48C	0.553
C5U C22G U28A C31G C55A G68C	0.542
C5U C11U G25C	0.694
C5U C11G U32A U35G C55A C61G	≤ 0.5
C5U C27G A69C	≤ 0.5
C5U C22G G50C	≤ 0.5
C5U A43U C49U C66U	≤ 0.5
C5U C27A G41C A57U	≤ 0.5
C5U C24G A37U G56A A65C	≤ 0.5
C5U A45C C55U G68C	0.57
C5U A65C G67C	0.566
C5U C22U G23C A36G G67A	≤ 0.5
C5U C11U U32C C49U	0.537
C5U C11U A14C	0.731
C5U A65U G68C	0.541

Variant	yeast fitness
C5U C11U C46G	0.7
C5U C11U C46U	0.752
C5U C22U A45G	0.666
C5U C11G C24G	≤ 0.5
C5U C22G U26G A42C G51A	0.537
C5U C22U C33U U53A	≤ 0.5
C5U C22G A45C	0.566
C5U C11U C46U G51A C66U	≤ 0.5
C5U C11A U54C G63A	≤ 0.5
C5U C11A C24G C27G A36U G38C G67C	≤ 0.5
C5U C11U A21C C24U U26C U28A C31G C49G	≤ 0.5
C5U C24U A42C A57U G63C	≤ 0.5
C5U C11G U13G G23C C34U U59C C66U	≤ 0.5
C5U C24G C30G A36U C55U A69C	≤ 0.5
C5U C22G C30U C33G	≤ 0.5
C5U C27G C33G G41C C61A	≤ 0.5
C5U C24G	0.571
C5U C22A C27G	0.569
C5U A57C	0.659
C5U A57G	0.807
C5U C24G U32G A36G C60A A65U	0.535
C5U C11U A36U C60A	≤ 0.5
C5U C11U C33G A43C	≤ 0.5
C5U C22U C24A G56C U59G	≤ 0.5

Variant	yeast fitness
C5U C11G C29G	0.733
C5U C11U U28C C34G A40G A43G C46G G52A C55U C66U	≤ 0.5
C5U C11U U53G G56A C61U	≤ 0.5
C5U A69U	0.972
C5U C24U A42C	0.746
C5U A43G C62A	0.588
C5U C11A A21C C27G G68C	≤ 0.5
C5U C24U A36G G41C	≤ 0.5
C5U A45U G68C	0.531
C5U C11A U13C C24G C30G C60U A69U	≤ 0.5
C5U A43G A45G	0.669
C5U A43C A69C	0.802
C5U C11G C24U A42C A65C	0.605
C5U C24U A42C A57U	0.534
C5U C22U C31U C49A U59C	≤ 0.5
C5U C11U A21U	0.696
C5U C22G C29G	0.602
C5U C11U A21G C24G A42U A43C U53G A57C	≤ 0.5
C5U A43U	0.918
C5U A43G	0.966
C5U C22U C27U A42G G48A C55A C60A A70U	≤ 0.5
C5U C11U A40U G48A C49U	0.709
C5U C11G U19G C24G C30U C61U	≤ 0.5
C5U A43U G56C G68U	0.635

Variant	yeast fitness
C5U C27G C31G	0.679
C5U C22U A37U G67A	≤ 0.5
C5U C11U A15C U28A C62U C66A	≤ 0.5
C5U C22G C24G C30A C31U	≤ 0.5
C5U C11U A14G A15G G48C	≤ 0.5
C5U C24G A42C U53G	≤ 0.5
C5U A45C	1.06
C5U C24A C27G C61A C66G	0.624
C5U C22U C31G C33G C34U G68A	≤ 0.5
C5U C11G C33A	0.557
C5U C11U A15G G48C G63U A70U	≤ 0.5
C5U C11A A40G C55A C66A	≤ 0.5
C5U C22G C29A A45U A70U	0.539
C5U A43U G48A C61G A70C	≤ 0.5
C5U C11A G44C	≤ 0.5
C5U A42G U47A	0.619
C5U C22U G44C	0.73
C5U C27G G38U	≤ 0.5
C5U C22A C61U A65C	≤ 0.5
C5U C22G A40G A70G	≤ 0.5
C5U A45C U53G	0.574
C5U C22A C60G	0.628
C5U A42U A43G	0.63
